Reference: ChEMBL document CHEMBL4414562, “Discovery of the First in Vivo Active Inhibitors of the Soluble Epoxide Hydrolase Phosphatase Domain” (J Med Chem, 2019)
Active and inactive are the calls of the source. The rule behind the calls is not given here.

Tests used:
[1] = Inhibition of hexa-His-tagged human soluble epoxide hydrolase N-terminal phosphatase domain expressed in Escherichia coli BL21(DE3) pre-incubated for 30 mins before FDP substrate addition by fluorescence based assay
[2] = target: T1, Bifunctional epoxide hydrolase 2 (Homo sapiens, UniProt P34913); assay: Inhibition of hydrolase activity of full length human soluble epoxide hydrolase pre-incubated for 30 mins before PHOME substrate addition by fluorescence based assay
T1 sequence (P34913 whole entry): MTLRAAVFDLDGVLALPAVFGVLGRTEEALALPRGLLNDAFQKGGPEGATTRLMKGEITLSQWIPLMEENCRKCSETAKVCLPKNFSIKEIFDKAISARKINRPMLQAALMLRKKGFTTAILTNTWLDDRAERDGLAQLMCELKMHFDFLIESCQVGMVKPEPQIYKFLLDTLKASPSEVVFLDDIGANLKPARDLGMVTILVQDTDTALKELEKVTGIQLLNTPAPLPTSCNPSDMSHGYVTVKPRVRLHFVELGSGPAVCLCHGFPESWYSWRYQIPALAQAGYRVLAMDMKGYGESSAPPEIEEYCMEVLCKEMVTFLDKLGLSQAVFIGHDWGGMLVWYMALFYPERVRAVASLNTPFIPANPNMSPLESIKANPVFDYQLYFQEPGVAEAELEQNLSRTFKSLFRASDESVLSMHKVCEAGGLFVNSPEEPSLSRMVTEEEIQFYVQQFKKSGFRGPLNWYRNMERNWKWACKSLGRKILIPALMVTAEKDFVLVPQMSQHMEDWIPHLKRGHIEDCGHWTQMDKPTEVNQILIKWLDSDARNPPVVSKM
Summary of the method: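 Hydrolase assay with 0.1 μM full-length enzyme in Bis-Tris pH 7 containing 0.1 mg/mL BSA and 0.01% Triton X-100. Reaction started with PHOME (50 μM final). Triplicates.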

[3] = target: T1, Bifunctional epoxide hydrolase 2; assay: Inhibition of phosphatase activity of full length human soluble epoxide hydrolase pre-incubated for 30 mins before FDP substrate addition by fluorescence based assay
[4] = target: T1, Bifunctional epoxide hydrolase 2; assay: Inhibition of hexa-His-tagged human soluble epoxide hydrolase C-terminal hydrolase domain expressed in Escherichia coli BL21(DE3) pre-incubated for 30 mins before PHOME substrate addition by fluorescence based assay
Homo sapiens [5] = species on record: Homo sapiens; assay: Induction of stabilization of hexa-His-tagged human soluble epoxide hydrolase N-terminal phosphatase domain expressed in Escherichia coli BL21(DE3) at 50 uM by differential scanning fluorimetry
[6] = target: T2, Bifunctional epoxide hydrolase 2 (Homo sapiens) (UniProt P34913); assay: Induction of stabilization of hexa-His-tagged human soluble epoxide hydrolase C-terminal hydrolase domain expressed in Escherichia coli BL21(DE3) at 50 uM by differential scanning fluorimetry
T2 sequence (whole entry): T1 sequence (P34913 whole entry)

Homo sapiens [7] = species on record: Homo sapiens

| IC50 [1] [µM] | SMILES | other results |
| --- | --- | --- |
| 12 | O=C(O)c1ccc(-c2nc(-c3ccc(Cl)c(Cl)c3)c(-c3ccccc3)o2)cc1 | – |
| 4 | O=C(O)CCCc1nc(-c2ccc(Cl)c(Cl)c2)c(-c2cccnc2)o1 | – |
| 0.15 | O=C(O)c1cccc(-c2nc(-c3ccc(Cl)c(Cl)c3)c(-c3ccccc3)o2)c1 | – |
| > 50 | O=C(O)CCCc1nc(-c2ccc(Cl)c(Cl)c2)co1 | – |
| 0.31 | Cc1cccc(-c2oc(CCCC(=O)O)nc2-c2ccc(Cl)c(Cl)c2)c1 | – |
| 0.31 | O=C(O)CCCc1nc(-c2ccc(Cl)c(Cl)c2)c(-c2ccccc2F)o1 | – |
| 0.23 | O=C(O)CCCc1nc(-c2ccc(Cl)c(Cl)c2)c(-c2cccc(Cl)c2)o1 | – |
| – | O=C(Nc1ccc(I)cc1)NC1CCCCC1 | Activity (Homo sapiens [5]): inactive; Activity [6]: Active |
| 33 | O=C(O)CCc1nc(-c2ccc(C(F)(F)F)cc2)c(-c2ccccc2)o1 | – |
| 0.14 | C#Cc1cccc(-c2oc(CCCC(=O)O)nc2-c2ccc(Cl)c(Cl)c2)c1 | – |
| 18 | COc1ccc(-c2nc(CCC(=O)O)oc2-c2ccccc2)cc1 | – |
| 0.28 | O=C(O)CCCc1nc(-c2ccc(Cl)c(Cl)c2)c(-c2cc(F)ccc2F)o1 | – |
| 0.12 | O=C(O)CCCc1nc(-c2ccc(Cl)c(Cl)c2)c(-c2cccc(F)c2)o1 | – |
| 9 | O=C(O)CCc1nc(-c2ccc(F)cc2)c(-c2ccccc2)o1 | – |
| 40 | O=C(O)CCc1nc(-c2ccccc2F)c(-c2ccccc2)o1 | – |
| 15 | O=C(O)c1ccccc1-c1nc(-c2ccc(Cl)c(Cl)c2)c(-c2ccccc2)o1 | – |

| IC50 [1] [µM] | SMILES | other results |
| --- | --- | --- |
| 17 | O=C(O)CCc1nc(-c2ccc(Cl)cc2Cl)c(-c2ccccc2)o1 | – |
| 10 | N#Cc1cccc(-c2nc(CCC(=O)O)oc2-c2ccccc2)c1 | – |
| 0.31 | COc1cccc(-c2oc(CCCC(=O)O)nc2-c2ccc(Cl)c(Cl)c2)c1 | – |
| 0.12 | O=C(O)CCc1nc(-c2ccc(Cl)c(Cl)c2)c(-c2ccccc2)o1 | – |
| 7 | O=C(O)CCc1nc(-c2cccc(F)c2)c(-c2ccccc2)o1 | – |
| 33 | O=C(O)CCc1nc(-c2ccccc2Cl)c(-c2ccccc2)o1 | – |
| 20 | O=C(O)CCCc1nc(-c2ccc(Cl)c(Cl)c2)c(-c2ccncc2)o1 | – |
| 3 | O=C(O)CCCc1nc(-c2ccc(Cl)c(Cl)c2)c(Br)o1 | – |
| 0.41 | O=C(O)CCCc1nc(-c2ccc(Cl)c(Cl)c2)c(-c2cccc(C(F)(F)F)c2)o1 | – |
| 2 | O=C(O)CCc1nc(-c2ccc(Cl)c(C(F)(F)F)c2)c(-c2ccccc2)o1 | – |
| 3 | O=C(O)CCc1nc(-c2ccc(Cl)cc2)c(-c2ccccc2)o1 | – |
| 44 | N#Cc1ccc(-c2nc(CCC(=O)O)oc2-c2ccccc2)cc1 | – |
| 9 | O=C(O)CCc1nc(-c2cc(Cl)cc(Cl)c2)c(-c2ccccc2)o1 | – |
| 0.55 | CC(=O)N[C@@H](CSC/C=C(\C)CC/C=C(\C)CCC=C(C)C)C(=O)O | IC50 [2]: > 300 µM; IC50 [3]: 2.04 µM; ΔTm (Homo sapiens [7]): 3.4 °C; IC50 [4]: > 300 µM |
| 0.12 | N#Cc1cccc(-c2oc(CCCC(=O)O)nc2-c2ccc(Cl)c(Cl)c2)c1 | – |
| 0.51 | O=C(O)/C=C/c1nc(-c2ccc(Cl)c(Cl)c2)c(-c2ccccc2)o1 | – |

| SMILES | IC50 [1] [µM] | other results |
| --- | --- | --- |
| O=c1c2ccccc2[se]n1-c1ccccc1 [EBSELEN] | 0.29 | IC50 [2]: 0.3 µM; IC50 [3]: 0.42 µM; IC50 [4]: 0.11 µM |
